This note sets out measurements from ChEMBL document CHEMBL1139833, “Synthesis and metabotropic glutamate receptor activity of S-oxidized variants of (-)-4-amino-2-thiabicyclo-[3.1.0]hexane-4,6-dicarboxylate: identification of potent, selective, and orally bioavailable agonists for mGlu2/3 receptors” (J Med Chem, 2007).

For series [1], the target named is Metabotropic glutamate receptor 5 (Homo sapiens) (UniProt P41594). The series is described as follows: Agonist activity at human mGluR5a assessed as effect on cAMP production in RGT cells upto 100 uM. In kind it is functional, cell-based. The gist of the method:
(§1)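 Compounds were tested at concentrations up to 100 µM for agonist or antagonist effects. Assays used RGT cells, which are AV12-664 cells coexpressing GLAST and recombinant human mGlu1a, mGlu5a, mGlu4a or mGlu7a.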
For orientation: Cyclic AMP is a second messenger, typically raised through Gs and lowered through Gi signalling.

Series [2] deals with Metabotropic glutamate receptor 1 (Homo sapiens) (UniProt Q13255). The series is described as follows: Antagonist activity against human mGluR1a assessed as effect on cAMP production in RGT cells upto 100 uM. The series is classed as functional, cell-based. The gist of the method: as §1
Sequence of Metabotropic glutamate receptor 1 (Homo sapiens) (Q13255 19-1194 limits assumed): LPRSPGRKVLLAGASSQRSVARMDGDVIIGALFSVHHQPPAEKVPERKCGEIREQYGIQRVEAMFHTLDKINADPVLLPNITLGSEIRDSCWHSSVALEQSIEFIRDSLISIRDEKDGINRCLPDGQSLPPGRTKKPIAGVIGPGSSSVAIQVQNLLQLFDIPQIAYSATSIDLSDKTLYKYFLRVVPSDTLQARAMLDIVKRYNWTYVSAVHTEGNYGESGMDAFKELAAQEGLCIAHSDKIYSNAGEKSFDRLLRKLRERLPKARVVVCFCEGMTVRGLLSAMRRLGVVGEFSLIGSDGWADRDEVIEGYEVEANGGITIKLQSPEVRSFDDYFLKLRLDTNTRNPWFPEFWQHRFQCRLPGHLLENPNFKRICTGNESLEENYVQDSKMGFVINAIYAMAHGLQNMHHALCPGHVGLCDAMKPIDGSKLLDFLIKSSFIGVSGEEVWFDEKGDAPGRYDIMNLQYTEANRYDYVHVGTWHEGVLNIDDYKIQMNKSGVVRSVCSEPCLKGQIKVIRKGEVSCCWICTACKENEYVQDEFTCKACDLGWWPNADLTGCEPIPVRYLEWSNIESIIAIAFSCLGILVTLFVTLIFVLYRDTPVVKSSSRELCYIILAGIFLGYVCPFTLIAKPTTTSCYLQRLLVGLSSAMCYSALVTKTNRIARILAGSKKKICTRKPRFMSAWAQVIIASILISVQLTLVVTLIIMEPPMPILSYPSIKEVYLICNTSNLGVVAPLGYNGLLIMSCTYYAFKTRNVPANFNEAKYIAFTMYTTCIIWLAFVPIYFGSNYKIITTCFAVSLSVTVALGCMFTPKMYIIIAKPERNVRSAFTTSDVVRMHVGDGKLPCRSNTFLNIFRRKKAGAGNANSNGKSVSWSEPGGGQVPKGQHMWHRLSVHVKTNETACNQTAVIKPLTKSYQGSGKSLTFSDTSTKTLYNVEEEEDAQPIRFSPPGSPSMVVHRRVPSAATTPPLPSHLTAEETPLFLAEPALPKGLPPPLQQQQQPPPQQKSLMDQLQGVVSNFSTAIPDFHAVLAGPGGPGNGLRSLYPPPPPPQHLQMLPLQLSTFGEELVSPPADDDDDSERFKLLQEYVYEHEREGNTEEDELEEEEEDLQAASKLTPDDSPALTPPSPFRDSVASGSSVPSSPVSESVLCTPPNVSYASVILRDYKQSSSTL
Series [3] has as its target Metabotropic glutamate receptor 4 (Homo sapiens) (UniProt Q14833). The series is described as follows: Antagonist activity against human mGluR4a assessed as effect on cAMP production in RGT cells upto 100 uM. In kind it is functional, cell-based. The method in brief:
as §1

The target of series [4] is Metabotropic glutamate receptor 1 (Homo sapiens) (UniProt Q13255). Nature of the series: Agonist activity at human mGluR1a assessed as effect on cAMP production in RGT cells upto 100 uM. The series is classed as functional, cell-based. The method in brief:
as §1

The target of series [5] is Metabotropic glutamate receptor 5 (Homo sapiens) (UniProt P41594). Nature of the series: Antagonist activity against human mGluR5a assessed as effect on cAMP production in RGT cells upto 100 uM. In kind it is functional, cell-based. The method in brief:
as §1

For series [6], the target named is Metabotropic glutamate receptor 4 (Homo sapiens) (UniProt Q14833). The series is described as follows: Agonist activity at human mGluR4a assessed as effect on cAMP production in RGT cells upto 100 uM. The series is classed as functional, cell-based. The method in brief: as §1
Sequence of Metabotropic glutamate receptor 4 (Homo sapiens) (Q14833 whole entry): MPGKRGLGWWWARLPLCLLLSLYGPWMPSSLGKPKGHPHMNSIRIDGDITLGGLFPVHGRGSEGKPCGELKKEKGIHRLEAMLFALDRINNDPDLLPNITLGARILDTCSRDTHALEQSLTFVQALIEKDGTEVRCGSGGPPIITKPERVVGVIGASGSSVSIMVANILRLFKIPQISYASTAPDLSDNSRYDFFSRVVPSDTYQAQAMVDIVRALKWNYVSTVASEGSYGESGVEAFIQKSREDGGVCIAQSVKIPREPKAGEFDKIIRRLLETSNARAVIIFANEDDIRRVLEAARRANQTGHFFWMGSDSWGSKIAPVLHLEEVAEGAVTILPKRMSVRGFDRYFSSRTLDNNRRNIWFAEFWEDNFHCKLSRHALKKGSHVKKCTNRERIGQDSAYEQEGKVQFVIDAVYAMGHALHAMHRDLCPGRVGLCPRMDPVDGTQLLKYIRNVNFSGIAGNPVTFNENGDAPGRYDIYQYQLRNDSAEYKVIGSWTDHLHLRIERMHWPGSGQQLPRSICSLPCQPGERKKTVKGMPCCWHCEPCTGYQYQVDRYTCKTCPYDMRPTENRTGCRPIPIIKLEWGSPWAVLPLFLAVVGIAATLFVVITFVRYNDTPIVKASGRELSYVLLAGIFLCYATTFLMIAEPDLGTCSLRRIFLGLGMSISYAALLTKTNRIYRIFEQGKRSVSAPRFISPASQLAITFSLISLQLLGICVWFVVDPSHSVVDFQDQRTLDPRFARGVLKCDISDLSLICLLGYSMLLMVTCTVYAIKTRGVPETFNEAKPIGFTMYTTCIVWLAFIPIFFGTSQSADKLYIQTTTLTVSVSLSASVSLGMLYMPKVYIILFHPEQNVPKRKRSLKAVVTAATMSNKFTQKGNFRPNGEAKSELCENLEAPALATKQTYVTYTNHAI
For series [7], the target named is Metabotropic glutamate receptor 7 (Homo sapiens) (UniProt Q14831). Nature of the series: Agonist activity at human mGluR7a assessed as effect on cAMP production in RGT cells upto 100 uM. In kind it is functional, cell-based. The gist of the method:
as §1

The target is the same in series [8]. Nature of the series: Antagonist activity against human mGluR7a assessed as effect on cAMP production in RGT cells upto 100 uM. The series is classed as functional, cell-based. The method in brief:
as §1

The test system of series [9] is Rattus norvegicus. The series is described as follows: Impairment of rotarod performance in Sprague-Dawley rat at 3 mg/kg, po after 2 hrs. The series is classed as functional, organism-based. Also noted: dose 3 mg/kg. The method in brief:
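Fasted Sprague-Dawley rats were trained on a rotorod at 4 rpm over four trials. Rats holding on for 60 s were retested 30 min before dosing, then given oral drug or vehicle. They were tested again 2 h later for up to 60 s. Read-out is mean seconds on the rod, n=8 per group.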

For series [10], the system named is Rattus norvegicus. Nature of the series: Plasma concentration in Fischer 344 rat at 10 mg/kg, po after 0.5 hrs. In kind it is ADME, organism-based. Also noted: dose 10 mg/kg, route oral. The conditions noted are these: in vivo. The method in brief:
(§2)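 Plasma levels in fasted male Fischer 344 rats after a 10 mg/kg oral dose in pH 7 water (NaOH), quantified by positive-ion electrospray LC/MS/MS. Main protocol sampled at 0.08/0.25–24 h, n=3 rats per time point. A variant oral-only arm used n=6 rats with samples at 0.5, 1, 2, 3, 4 and 6 h.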

Series [11] concerns Rattus norvegicus. Nature of the series: Plasma concentration in Fischer 344 rat at 10 mg/kg, po after 2 hrs. Also noted: dose 10 mg/kg, route oral. In kind it is ADME, organism-based. As to conditions: in vivo. The method in brief:
as §2

Series [12] concerns Rattus norvegicus. The series is described as follows: Plasma concentration in Fischer 344 rat at 10 mg/kg, po after 4 hrs. The conditions noted are these: in vivo. Also noted: dose 10 mg/kg, route oral. The series is classed as ADME, organism-based. The method in brief:
as §2

The subject of series [13] is Rattus norvegicus. Nature of the series: Tmax in Fischer 344 rat at 10 mg/kg, po. The series is classed as ADME, organism-based. Also noted: dose 10 mg/kg, route oral. The conditions noted are these: rat, in vivo. The method in brief:
(§3)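 Male Fischer 344 rats fasted overnight, food returned 4 h post dose, water ad libitum. Doses were in water brought to pH 7 with NaOH, given i.v. (2.5 or 10 mg/kg) or p.o. (10 mg/kg). Nine rats per dose group, three per time point, with blood taken over 0.08–24 h. Plasma measured by LC/MS/MS.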

The subject of series [14] is Rattus norvegicus. Nature of the series: Plasma concentration in Fischer 344 rat at 10 mg/kg, po after 1 hrs. The conditions noted are these: in vivo. Also noted: dose 10 mg/kg, route oral. In kind it is ADME, organism-based. The method in brief: as §2
Series [15] has as its system Rattus norvegicus. The series is described as follows: AUC (0-24h) in Fischer 344 rat at 10 mg/kg, po. Also noted: time < 24 hr, dose 10 mg/kg, route oral. As to conditions: rat, in vivo, 24 h. The series is classed as ADME, organism-based, Plasma. The method in brief: as §3
For series [16], the system named is Rattus norvegicus. The series is described as follows: Cmax in Fischer 344 rat at 10 mg/kg, po. In kind it is ADME, organism-based. Also noted: dose 10 mg/kg, route oral. The conditions noted are these: in vivo. The gist of the method:
as §3

Series [17] relates to Rattus norvegicus. The series is described as follows: Plasma concentration in Fischer 344 rat at 10 mg/kg, po after 6 hrs. In kind it is ADME, organism-based. Also noted: dose 10 mg/kg, route oral. The conditions noted are these: in vivo. The gist of the method:
as §2

Series [18] relates to Rattus norvegicus. Nature of the series: Plasma concentration in Fischer 344 rat at 10 mg/kg, po after 3 hrs. In kind it is ADME, organism-based. Also noted: dose 10 mg/kg, route oral. As to conditions: in vivo. The gist of the method: as §2

The source made the active and inactive calls. No cut-off for these calls is given here.

Sequence of Metabotropic glutamate receptor 7 (Homo sapiens) (Q14831 whole entry): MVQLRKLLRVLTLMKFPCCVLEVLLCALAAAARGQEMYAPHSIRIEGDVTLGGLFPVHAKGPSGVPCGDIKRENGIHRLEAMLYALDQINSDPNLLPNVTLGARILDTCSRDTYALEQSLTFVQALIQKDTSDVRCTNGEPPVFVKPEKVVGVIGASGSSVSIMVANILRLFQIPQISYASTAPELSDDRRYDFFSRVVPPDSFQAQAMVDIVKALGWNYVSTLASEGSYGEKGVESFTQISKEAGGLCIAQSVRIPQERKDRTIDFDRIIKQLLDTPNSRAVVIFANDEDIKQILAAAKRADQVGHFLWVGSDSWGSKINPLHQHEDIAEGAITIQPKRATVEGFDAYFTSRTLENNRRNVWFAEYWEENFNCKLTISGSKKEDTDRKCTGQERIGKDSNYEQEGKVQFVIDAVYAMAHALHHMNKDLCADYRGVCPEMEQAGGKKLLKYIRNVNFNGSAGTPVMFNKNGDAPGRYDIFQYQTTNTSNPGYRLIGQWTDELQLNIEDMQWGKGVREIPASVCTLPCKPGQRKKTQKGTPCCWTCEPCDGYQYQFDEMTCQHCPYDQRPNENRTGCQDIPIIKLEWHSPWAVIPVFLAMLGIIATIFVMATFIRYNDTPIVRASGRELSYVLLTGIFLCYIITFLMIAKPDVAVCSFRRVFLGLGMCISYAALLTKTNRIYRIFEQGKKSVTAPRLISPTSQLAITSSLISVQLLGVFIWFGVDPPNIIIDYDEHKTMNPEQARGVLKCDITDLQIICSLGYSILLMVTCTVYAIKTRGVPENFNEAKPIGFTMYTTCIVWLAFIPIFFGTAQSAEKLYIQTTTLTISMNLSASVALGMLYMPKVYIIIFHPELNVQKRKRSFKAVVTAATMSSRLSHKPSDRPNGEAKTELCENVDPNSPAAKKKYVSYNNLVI
Sequence of Metabotropic glutamate receptor 5 (Homo sapiens) (P41594 21-1212 limits assumed): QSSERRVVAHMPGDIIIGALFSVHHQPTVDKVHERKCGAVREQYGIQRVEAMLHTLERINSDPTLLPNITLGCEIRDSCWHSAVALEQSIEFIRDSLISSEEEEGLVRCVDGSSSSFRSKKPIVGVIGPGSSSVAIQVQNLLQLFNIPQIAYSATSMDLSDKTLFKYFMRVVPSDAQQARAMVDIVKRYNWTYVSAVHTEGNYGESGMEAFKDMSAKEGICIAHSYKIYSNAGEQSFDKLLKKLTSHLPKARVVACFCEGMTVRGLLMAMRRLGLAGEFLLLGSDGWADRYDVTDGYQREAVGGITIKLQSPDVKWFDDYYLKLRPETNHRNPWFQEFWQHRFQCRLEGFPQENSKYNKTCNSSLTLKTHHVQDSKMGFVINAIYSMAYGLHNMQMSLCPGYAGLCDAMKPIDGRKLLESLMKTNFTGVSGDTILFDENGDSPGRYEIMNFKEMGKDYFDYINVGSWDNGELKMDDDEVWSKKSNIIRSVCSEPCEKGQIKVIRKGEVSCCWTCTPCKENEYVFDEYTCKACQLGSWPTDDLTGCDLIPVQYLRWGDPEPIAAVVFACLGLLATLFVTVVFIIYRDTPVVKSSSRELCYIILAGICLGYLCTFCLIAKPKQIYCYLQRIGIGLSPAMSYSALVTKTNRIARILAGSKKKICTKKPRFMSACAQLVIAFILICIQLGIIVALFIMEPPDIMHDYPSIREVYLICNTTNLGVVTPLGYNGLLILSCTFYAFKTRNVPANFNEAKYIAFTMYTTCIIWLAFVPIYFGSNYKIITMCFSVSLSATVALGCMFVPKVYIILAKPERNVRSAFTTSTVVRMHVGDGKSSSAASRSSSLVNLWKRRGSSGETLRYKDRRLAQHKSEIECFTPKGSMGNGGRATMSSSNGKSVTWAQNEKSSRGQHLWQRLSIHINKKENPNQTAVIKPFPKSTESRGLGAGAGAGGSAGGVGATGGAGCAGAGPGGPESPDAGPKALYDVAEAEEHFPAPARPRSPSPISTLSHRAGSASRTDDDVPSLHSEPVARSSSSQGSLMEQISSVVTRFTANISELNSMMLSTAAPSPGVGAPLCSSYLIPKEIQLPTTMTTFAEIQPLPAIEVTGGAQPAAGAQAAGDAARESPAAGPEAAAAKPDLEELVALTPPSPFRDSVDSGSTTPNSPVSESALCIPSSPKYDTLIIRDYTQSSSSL

Consider `N[C@@]1(C(=O)O)C[S+]([O-])[C@H]2[C@H](C(=O)O)[C@H]21` (stereo in doubt; (-)-10), for which the outcome in [1], in series [2], in series [3], in series [4], in [5] and in series [6] was inactive. Moreover, the outcome in [7] and in series [8] was inactive.

As to `N[C@@]1(C(=O)O)C[S+]([O-])[C@H]2[C@H](C(=O)O)[C@H]21` (stereo in doubt; (+)-11), the outcome in series [1], in series [2], in [3], in series [4], in series [5] and in [6] was inactive. In addition, the result in [7] and in series [8] was inactive. Moreover, in the series on Rattus norvegicus [9], the outcome was Active.

Turning to `N[C@@]1(C(=O)O)C[S+]([O-])[C@H]2[C@H](C(=O)O)[C@H]21` (stereo in doubt; (-)-11), the Cp worked out at 325 ng/mL in the series on Rattus norvegicus [10]; 258 ng/mL with Rattus norvegicus [11]; 77 ng/mL in the series with Rattus norvegicus [12]; 367 ng/mL with Rattus norvegicus [14]; 71.8 ng/mL with Rattus norvegicus [17]; 229 ng/mL in the series with Rattus norvegicus [18]. In the series with Rattus norvegicus [13], the Tmax (usually the time at which the peak concentration occurs) was 1 h. For the same compound, the AUC (as a rule, concentration integrated over time) in the series with Rattus norvegicus [15] is 1100 ng·h/mL. Moreover, in the series with Rattus norvegicus [16], the Cmax (commonly the highest concentration seen after dosing) amounted to 400 ng/mL.

As for `N[C@@]1(C(=O)O)CC[C@H]2[C@H](C(=O)O)[C@H]21`, the outcome in series [1], in series [2], in series [3], in series [4], in [5] and in series [6] was inactive. For the same compound, the outcome in series [7] and in [8] was inactive.

On to `N[C@@]1(C(=O)O)CO[C@H]2[C@H](C(=O)O)[C@H]21`, for which the result in series [1], in [2], in [3], in [4], in series [5] and in series [6] was inactive. In addition, the outcome in [7] and in [8] was inactive.
